# Compound activity as filed in PubChem.
# HUVEC inhibit: blocks proliferation of human endothelial cells | HUVEC proliferation, CellTiter-Glo luminescence, 72 h; stronger effect = lower value | viability, % at 10 µM (by protocol) | hit rate 1.1% among 86,000 | AID 648;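 active means viability at or below 30%; inactive means viability above 30%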;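 further: 100% = median luminescence of DMSO-only cell control wells on each plate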
# H69AR inhibit: blocks growth of human H69AR lung tumor cells; hit rate 6% among 85,000; H69AR lung tumor viability, ATP luminescence, 72 h; stronger effect = lower value; AID 598; viability, % at 10 µM;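 active means viability at or below 40%; inactive means viability above 40%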;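 further: multidrug resistant small cell line overexpressing MRP-1 efflux transporter; 100% = mean luminescence of untreated control wells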
# HCT116 PTEN-null: suppresses growth of cells with PTEN deletion; HCT116 PTEN-null viability, CellTiter-Glo, 60 h; stronger effect = lower value; viability, % at 10 µM; hit rate 1.2% among 140,000; AID 827;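 active means viability at or below a set limit, 4 SD under the median of all tested compounds, cut at about 3.7% in these data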;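 further: PTEN knockout HCT116 line with beta catenin targeted HCT116 as companion control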
# bCat KO growth: beta-catenin-lacking colon tumor cell growth suppression. viability, % at 10 µM. AID 818. HCT116 beta-catenin knockout viability, CellTiter-Glo, 60 h; stronger effect = lower value. hit rate 1.5% among 140,000;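 active means viability at or under a set limit, the compound median less 4 SD, cut at about 6% in these data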;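 further: 0% = Hyamine 1622 control at 20 µM and 100% = untreated cell control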
# Lung fibro prol: blocks proliferation of human lung fibroblasts; LL 47 human lung fibroblast viability, ATP luminescence; stronger effect = lower value; viability, % at 10 µM; hit rate 1.1% among 85,000;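 active means viability at or below 50% in the single dose screen; inactive means viability above 50%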;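 further: compound exposure lasted 72 h before the ATP readout; 100% = median luminescence of untreated cell-only wells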
#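 Material: human LL 47 lung fibroblast cells; quantity: 1,150 cells/well; medium: IMEM plus 15% FBS; doses: 0.1% DMSO in all compound wells; timing: overnight attachment after seeding, then 72 h compound exposure at 37 °C; detection: CellTiter-Glo luminescence; measure: % viability of median cell-only signal; controls: cell-only wells, no compound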
# Active calls of the source: *; nt = no result given. Shown is part of a subset that was picked to be rich in hits.
SMILES,HUVEC inhibit,H69AR inhibit,HCT116 PTEN-null,bCat KO growth,Lung fibro prol
Oc1c(CN2CCOCC2)cc(COCc2ccccc2)c2cccnc12,nt,nt,2.8*,3.7*,nt
CCC(C)[C@@H](NC(=O)OC(C)(C)C)c1nnc(S(=O)(=O)Cc2cccc(C)c2)o1 (some centres undefined),76.5,1.6*,54.0,21.2,6.2*
CCOC(=O)N1CCN(C(=O)c2cn(C)c(=O)c3c2c2ccccc2n3C)CC1,93.6,39.8*,65.5,83.7,96.2
C=CCSc1cc(C)nc2c(-c3ccc(Cl)cc3)c(C)nn12,89.9,36.1*,88.0,89.3,97.2
O=C(/C=C/c1ccccc1)NC(=S)NNC(=O)c1ccco1,77.4,24.9*,42.6,39.5,77.7
CC(C)(C)C1=C(C#N)C(c2cccnc2)C(C#N)=C(N)O1 (centres undefined),nt,nt,104.5,100.6,nt
CC(C)NCC(O)Cn1c2c(c3ccccc31)CCc1c-2cnn1-c1ccccc1 (centres undefined),nt,nt,2.0*,1.5*,nt
Cc1cc(NC(=O)c2cnn3c(C(F)(F)F)cc(-c4ccccc4)nc23)no1,89.2,37.9*,70.6,77.6,94.4
CCOc1ccccc1-c1nc(-c2ccc(NC(=O)Cc3ccccc3OC)cc2)no1,96.6,90.0,76.0,87.8,106.2
CCOC(=O)C1=C(c2ccccc2)OC(N)=C(C#N)C1c1cccs1 (centres undefined),nt,nt,96.4,91.7,nt
N#C/C(=C\c1ccc(N2CCOCC2)o1)c1ccccc1,nt,nt,64.5,57.1,nt
Nc1cc2nsnc2cc1Br,nt,nt,10.1,1.8*,nt
COc1cccc(NC(=O)CSc2ncnc3c2cnn3Cc2ccccc2)c1,72.3,75.9,88.8,85.5,93.9
O=C(NC1CCCCC1)C(c1cccnc1)N(C(=O)CCl)c1cccc(Cl)c1 (centres undefined),nt,nt,3.1*,3.9*,nt
CNc1nnc(-c2cc3cc(Cl)ccc3oc2=O)s1,99.3,95.0,82.1,87.6,102.7
COc1cccc(-n2nnc3c(=O)n(CC(=O)N4CCCCC4)cnc32)c1,91.5,86.3,89.4,95.3,97.6
CC(=O)c1c(N2CCCCC2)nc(=S)n(-c2ccccc2)c1C,102.3,103.2,92.4,114.7,98.3
Cc1ccc(Cl)cc1NC(=O)c1ccccc1OCC(=O)Nc1ccc(Cl)cc1,nt,nt,2.9*,27.2,nt
COc1nc(-c2ccccc2)ccc1-c1noc(-c2ccccc2)n1,92.8,71.6,95.1,96.2,101.9
COc1ccc2nc(Nc3nc(CSc4nc5ccccc5[nH]4)cc(=O)[nH]3)nc(C)c2c1,nt,nt,6.5,6.1*,nt
CCC(C)Sc1nc2c([nH]c3ccccc32)c(=O)n1C (centres undefined),92.0,55.3,75.4,78.6,84.5
CCC(C)NC(=O)CSc1nc2c(sc(=S)n2Cc2ccco2)c(=O)n1-c1ccccc1 (centres undefined),82.0,31.6*,60.5,66.9,94.5
CCn1nc(C(=O)NC2=NCCS2)c2ccccc2c1=O,2.7*,97.9,105.1,99.0,93.3
O=c1oc2c3c4c(cc2cc1-c1nc2ccccc2[nH]1)CCCN4CCC3,56.1,1.5*,nt,nt,84.2
Cc1cc(NC(=O)CC2CCCC2)n(-c2nc3ccccc3[nH]2)n1,59.3,28.7*,15.2,13.9,nt
SMILES,HUVEC inhibit,H69AR inhibit,HCT116 PTEN-null,bCat KO growth,Lung fibro prol
N#C/C(=C/c1ccc(N2CCCCC2)o1)c1cccc(F)c1,84.6,41.0,75.9,65.4,82.5
O=C(CSc1nnc(COc2ccc(Cl)cc2)o1)N1c2ccccc2CCc2ccccc21,92.5,9.1*,38.4,29.5,61.5
FC(F)(F)c1nnc(-c2ccccc2)nc1Sc1ccc(Cl)cc1,nt,nt,84.0,86.8,nt
O=C(NCCc1c[nH]c2ccccc12)c1ccc(S(=O)(=O)NCc2ccco2)cc1,70.4,39.4*,73.6,70.4,96.1
Cc1cc(S(=O)(=O)N2CCN(Cc3ccc4c(c3)OCO4)CC2)cc(C)c1N1CCCC1=O,19.8*,69.9,35.3,35.6,84.9
COc1ccc(NC(=O)CSc2nc(NS(=O)(=O)c3ccccc3)cc(=O)[nH]2)cc1,92.1,87.6,88.1,82.8,95.1
CCN(CC(=O)NC(c1ccccc1)c1ccccc1)Cc1nc2ccccc2c(=O)[nH]1,87.6,53.4,83.7,80.5,99.0
COc1ccc(Cn2c(C)c(C)c(C#N)c2NC(=O)Nc2cccc(Cl)c2)cc1,61.0,36.2*,78.7,79.1,93.2
Cc1ccc2nc(NCc3ccccc3)[nH]c2c1,42.6,22.3*,21.4,18.6,52.9
